Test results taken from ChEMBL document CHEMBL3608210, “LC-MS- and (1)H NMR Spectroscopy-Guided Identification of Antifungal Diterpenoids from Sagittaria latifolia” (J Nat Prod, 2015).
Converted amounts (≈) assume the structure as drawn. The source made the active and inactive calls. The calls are words filed in the database; no cut-off is given here.

Legend:
Cryptococcus neoformans [1] = assay: Antifungal activity against Cryptococcus neoformans ATCC 90113 assessed as inhibition of microbial growth at 20 ug/ml incubated for 72 hrs at 30 degC by modified CLSI protocol based method; assay type: functional, organism-based
In short: (§1)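 Strains were obtained from ATCC, and amphotericin B served as the positive control. IC50 was the concentration giving 50% growth inhibition of fungal cells. MIC was the lowest concentration allowing no detectable growth. The highest concentration tested was 20 μg/mL.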

Cryptococcus neoformans [2] = assay: Antifungal activity against Cryptococcus neoformans ATCC 90113 assessed as inhibition of microbial growth incubated for 72 hrs at 30 degC by modified CLSI protocol based method; assay type: functional, organism-based; conditions: ATCC 90113, 72 h; in short: as §1
[3] = system: Cryptococcus bacillisporus; assay: Antifungal activity against Cryptococcus gattii ATCC 32609 assessed as inhibition of microbial growth incubated for 72 hrs at 30 degC by modified CLSI protocol based method; assay type: functional, organism-based; conditions: ATCC 32609, 72 h; in short: as §1
Vero = assay: Cytotoxicity against african green monkey Vero cells assessed as reduction in cell viability incubated for 48 hrs by neutral red based assay; conditions: Chlorocebus sabaeus
In short: (§2)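 Vero (African green monkey kidney […]) and LLC-PK1 (pig kidney epithelial) cells were obtained from ATCC. Cytotoxicity was read by neutral red uptake, with doxorubicin as the positive control. IC50 was taken as the concentration giving 50% growth inhibition of the mammalian cells.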

LLC-PK1 = assay: Cytotoxicity against pig LLC-PK1 cells assessed as reduction in cell viability incubated for 48 hrs by neutral red based assay; conditions: Sus scrofa, LLC-PK1, 48 h; in short: as §2

SMILES	growth inhibition (GI) (Cryptococcus neoformans [1])	IC50 (Cryptococcus neoformans [2]) [mg/L]	MIC (Cryptococcus neoformans [2]) [mg/L]	IC50 [3] [mg/L]	MIC [3] [mg/L]	IC50 (Vero) [mg/L]	IC50 (LLC-PK1) [mg/L]
C=C[C@@]1(C)CC[C@H]2C(=CC[C@H]3[C@@](C)(CO[C@@H]4O[C@@H](COC(C)=O)[C@H](O)[C@H]4O)CCC[C@]23C)C1	inactive	–	–	–	–	–	–
C=C[C@@]1(C)CC[C@H]2C(=CC[C@H]3[C@@](C)(CO)CCC[C@]23C)C1	–	9.2	> 20	6.8	20	37.5 (≈ 130 µM)	42.5 (≈ 147 µM)
C=C[C@@]1(C)CC[C@H]2C(=CC[C@H]3[C@@](C)(CO[C@@H]4O[C@@H](CO)[C@H](O)[C@H]4O)CCC[C@]23C)C1	–	3.7	> 20	1.8	20	30 (≈ 71.3 µM)	21.5 (≈ 51.1 µM)
COc1cccc2c1C(=O)c1c(O)c3c(c(O)c1C2=O)C[C@@](O)(C(=O)CO)C[C@@H]3O[C@H]1C[C@H](N)[C@H](O)[C@H](C)O1 [DOXORUBICIN]	–	–	–	–	–	5.4 (≈ 9.94 µM)	0.4 (≈ 0.736 µM)
C[C@@H]1[C@H](O)[C@@H](C)/C=C/C=C/C=C/C=C/C=C/C=C/C=C/[C@H](O[C@@H]2O[C@H](C)[C@@H](O)[C@H](N)[C@@H]2O)C[C@@H]2O[C@](O)(C[C@@H](O)C[C@@H](O)[C@H](O)CC[C@@H](O)C[C@@H](O)CC(=O)O[C@H]1C)C[C@H](O)[C@H]2C(=O)O [AMPHOTERICIN B]	–	–	0.7	0.1	0.3	–	–
